Source: ChEMBL document CHEMBL4376902, “CN128: A New Orally Active Hydroxypyridinone Iron Chelator” (J Med Chem, 2020)
Calls of active or inactive are those of the source. No cut-off for these calls is given here.

Assays:
[1] = Toxicity in Sprague-Dawley rat assessed as induction of histopathological changes in pancreas at 25 to 116 mg/kg, po dosed daily for 4 weeks and measured after additional 4 weeks period in absence of drug; assay type: organism-based; conditions: in vivo, 672 h
[2] = Apparent volume of distribution in Sprague-Dawley rat at 75 umol/kg, po measured up to 1440 mins by LC/MS/MS analysis; assay type: ADME, organism-based; conditions: in vivo, 24 h
[3] = target: Cytochrome P450 3A4 (Homo sapiens, UniProt P08684); test: Inhibition of CYP3A4 in human liver microsomes; assay type: ADME
[4] = Drug metabolism in human liver microsomes assessed as glucuronidation incubated for 1 hr relative to deferiprone; assay type: ADME, Microsome
In short: (§1)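 Compound incubated 1 h with rat or human liver microsomes, n = 4, mean ± SD. Glucuronide formed given as percentage of total chelator added. Oxidative metabolism assessed separately.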

[5] = Genotoxicity in Salmonella typhimurium by Ames test; assay type: toxicity; conditions: salmonella enterica subsp. enterica serovar typhimurium
[6] = Drug level in rat intestine at 150 umol/kg, po measured measured up to 6 hrs by LC-MS/MS analysis; assay type: ADME, organism-based; conditions: in vivo
In short: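 Single oral dose of 150 μmol/kg to SD rats, half male and half female, n=6 per group. Rats decapitated at 10 min, 30 min, 2 h and 6 h. Tissues dissected, saline-washed, weighed and homogenised in acetonitrile/water 1:9 (125 mg/mL). Drug level measured against plasma; mean ± SE.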

[7] = Drug metabolism in human liver microsomes assessed as oxidative metabolism incubated for 1 hr relative to deferiprone; assay type: ADME, Microsome
[8] = Cmax in Sprague-Dawley rat at 150 umol/kg, po measured up to 1440 mins by LC/MS/MS analysis; assay type: ADME, organism-based; set-up: dose 150 umol/kg, route oral; conditions: in vivo
[9] = test system: Rattus norvegicus; test: Iron scavenging activity in iron-overloaded rat assessed as iron removal efficacy at 75 to 1200 umol/kg, po; assay type: functional, organism-based
In short: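 Male SD rats (300 g), fasted overnight, given about 1 μC 59Fe-ferritin i.v. under isoflurane; chelator by oral gavage 1 h later; doses 75, 150, 300, 600 and 1200 μmol/kg. Rats housed in metabolic cages, food returned 1 h post-dose; killed 24 h after ferritin injection. Urine, faeces, liver and gut gamma-counted. Iron removal expressed as % efficacy.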

[10] = Apparent volume of distribution in Sprague-Dawley rat at 600 umol/kg, po measured up to 1440 mins by LC/MS/MS analysis; assay type: ADME, organism-based; conditions: in vivo, 24 h
[11] = AUC (0 to infinity) in Sprague-Dawley rat at 150 umol/kg, po measured up to 1440 mins by LC/MS/MS analysis; assay type: ADME, organism-based; set-up: dose 150 umol/kg, route oral, time infinity; conditions: in vivo, 24 h
[12] = Toxicity in Sprague-Dawley rat assessed as induction of mortality at 200 mg/kg, po dosed once daily for 2 months as 5 days per week schedule; assay type: organism-based; conditions: in vivo, 120 h
[13] = Drug metabolism in rat liver microsomes assessed as oxidative metabolism incubated for 1 hr relative to deferiprone; assay type: ADME, Microsome
[14] = test system: Rattus norvegicus; test: Iron scavenging activity in 59Fe-ferritin-loaded rat assessed as iron mobilization level at 450 umol/kg, po dosed 1 hr after 59Fe-ferritin injection and measured 24 hrs after 59Fe-ferritin injection by gamma counting method relative to control; assay type: functional
In short: (§2)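 Male SD rats, 300 g, fasted overnight, given about 1 μC 59Fe-ferritin i.v. under isoflurane. Chelator gavaged 1 h later, then rats housed in metabolic cages; food returned 1 h after dosing. Killed 24 h after 59Fe-ferritin. Urine, faeces, liver and gut gamma-counted. 8 rats per condition.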

[15] = AUC (0 to infinity) in Sprague-Dawley rat at 600 umol/kg, po measured up to 1440 mins by LC/MS/MS analysis; assay type: ADME, organism-based; set-up: dose 600 umol/kg, time infinity, route oral; conditions: in vivo, 24 h
[16] = Ratio of drug level in liver to plasma in rat at 150 umol/kg, po measured within 10 mins by LC-MS/MS analysis; assay type: ADME, organism-based; conditions: liver and plasma
In short: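 SD rats (half male, half female, n = 6 per group) given a single oral 150 μmol/kg dose. Killed at 10 min, 30 min, 2 h or 6 h; tissues washed in saline, weighed and homogenised in acetonitrile/water 1:9 (125 mg/mL). Tissue levels compared with plasma.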

[17] = Binding affinity to Ni2+ ion assessed as affinity constant by spectrophotometric titration method
In short: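 Automated spectrophotometric titration with 0.1 M KOH in 0.1 pH steps, 3 min equilibration per step, 50 mm cuvette, iron complexes at ca. 40 µM. Titrated in competition with metal hydrolysis species up to pH 12.0. Hydrolysis constants taken from critical compilations. Iron spectra fitted over 400–700 nm.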

[18] = Binding affinity to Al3+ ion assessed as affinity constant by spectrophotometric titration method
[19] = AUC (0 to infinity) in Sprague-Dawley rat at 75 umol/kg, po measured up to 1440 mins by LC/MS/MS analysis; assay type: ADME, organism-based; set-up: dose 75 umol/kg, route oral, time infinity; conditions: in vivo, 24 h
[20] = Apparent clearance in Sprague-Dawley rat at 150 umol/kg, po measured up to 1440 mins by LC/MS/MS analysis; assay type: ADME, organism-based; conditions: in vivo, read-out: CL(app) (converted)
[21] = Drug metabolism in rat liver microsomes assessed as glucuronidation incubated for 1 hr relative to deferiprone; assay type: ADME, Microsome; in short: as §1
[22] = test system: Rattus norvegicus; test: Iron scavenging activity in 59Fe-ferritin-loaded rat assessed as iron mobilization level at 150 umol/kg, po dosed 1 hr after 59Fe-ferritin injection and measured 24 hrs after 59Fe-ferritin injection by gamma counting method relative to control; assay type: functional, organism-based; in short: as §2
[23] = Drug metabolism in rat bile assessed as (2S,3S,4S,5R,6R)-3,4,5-trihydroxy-6-[(2R)-2-(3-hydroxy-2-methyl-4-oxo-1-pyridyl)-3-phenylpropoxy]tetrahydropyran-2-carboxylic acid formation at 150 umol/kg, po by LC/TOF/MS/MS analysis; assay type: ADME, organism-based; conditions: in vivo
In short: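 Bile collected from rats after an oral dose of 150 μmol/kg. Metabolites characterised by β-glucuronidase hydrolysis and LC-TOFMS/MS. M2/M1 ratio followed over 8 h.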

[24] = Toxicity in iron-overloaded rat assessed as drug tolerability at 75 to 1200 umol/kg, po; conditions: in vivo
[25] = test system: Rattus norvegicus; test: Iron scavenging activity in 59Fe-ferritin-loaded rat assessed as iron mobilization level at 150 to 450 umol/kg, po dosed 1 hr after 59Fe-ferritin injection and measured 24 hrs after 59Fe-ferritin injection by gamma counting method relative to control; assay type: functional, organism-based; in short: as §2
[26] = Cmax in Sprague-Dawley rat at 75 umol/kg, po measured up to 1440 mins by LC/MS/MS analysis; assay type: ADME, organism-based; set-up: dose 75 umol/kg, route oral; conditions: in vivo

Chain of Cytochrome P450 3A4 (P08684 whole entry): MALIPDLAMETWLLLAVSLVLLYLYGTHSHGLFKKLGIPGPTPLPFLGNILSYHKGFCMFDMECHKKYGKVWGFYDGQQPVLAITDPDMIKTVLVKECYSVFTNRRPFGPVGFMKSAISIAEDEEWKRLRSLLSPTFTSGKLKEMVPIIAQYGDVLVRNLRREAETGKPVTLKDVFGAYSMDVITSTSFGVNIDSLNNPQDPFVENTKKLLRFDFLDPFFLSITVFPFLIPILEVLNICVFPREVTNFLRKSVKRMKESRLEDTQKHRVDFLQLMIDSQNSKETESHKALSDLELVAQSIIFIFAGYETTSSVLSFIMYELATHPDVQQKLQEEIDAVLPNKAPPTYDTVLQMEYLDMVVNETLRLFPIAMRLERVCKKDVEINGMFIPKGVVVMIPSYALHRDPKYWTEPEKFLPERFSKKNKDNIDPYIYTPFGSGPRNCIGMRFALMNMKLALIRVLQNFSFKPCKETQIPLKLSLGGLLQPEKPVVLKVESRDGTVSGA

Cc1c(O)c(O)cc[n+]1[C@@H](CO)Cc1ccccc1.[Cl-]
Activity [1]: Non-Toxic
Vz [2]: 7.6 L/kg
IC50 [3]: > 200 µM
Drug metabolism [4]: Metabolite_Detected
Activity [5]: Non-Toxic
Drug uptake [6]: Not Active
Drug metabolism [7]: Metabolite_Detected
Cmax [8]: 19900 ng/mL
Activity [9]: Dose-dependent effect
Vz [10]: 4.29 L/kg
AUC [11]: 37700 ng·h/mL
Activity [12]: Non-Toxic
Drug metabolism [13]: Metabolite_Detected
Activity [14]: 24.8%
AUC [15]: 181000 ng·h/mL
Kp at 10 min [16]: 3.3 to 8.8
log K [17]: 6.92
K [18]: 13 pM
log K [18]: 12.2
AUC [19]: 16400 ng·h/mL
CL/F [20]: 19 mL/min/kg
Drug metabolism [21]: Metabolite_Detected
Activity [22]: Active
Drug metabolism [23]: Metabolite_Detected
Activity [24]: Non-Toxic
Activity [25]: Dose-dependent effect
Cmax [26]: 8670 ng/mL
